The EternaBench riboswitch data

System: MS2 coat protein
Assay: apparent Kd, MS2 coat protein; higher = weaker binding; RNA-MaP array; FMN 200 µM where present
How it was run: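 Apparent Kd: the median of filtered binding-curve fits from single clusters. Designs were transcribed on Illumina sequencing-chip clusters by stalled E. coli RNA polymerase and titrated with SNAP-549-labelled MS2 coat protein from 0.7 or 1.5 nM, doubling to 3 µM, in 100 mM Tris-HCl pH 7.5, 80 mM KCl, 4 mM MgCl2, BSA, DTT, yeast tRNA and Tween-20. Each series ran without and then with constant ligand, and green signal was normalised to red-channel RNA signal and control-cluster median Fmax.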

[1] = designed as: OFF switch for flavin mononucleotide, no ligand
[2] = ligand present: flavin mononucleotide, designed as: OFF switch for flavin mononucleotide
[3] = designed as: ON switch for flavin mononucleotide, no ligand
[4] = ligand present: flavin mononucleotide, designed as: ON switch for flavin mononucleotide

Sequence	apparent Kd [1]	apparent Kd [2]	apparent Kd [3]	apparent Kd [4]
AUCAGAUCGUCAGGAUAUACGUCACUGCGUCAGCAGUGUGGUAAGAUCACAUGAGGAUCACCCAUGUAGAAGGGACGAGCUGAU	13.9 nM	296 nM		
UGGUACAUGGGAGGAUAUGGGAAGUUAACAUGAGGAUCACCCAUGUUUGCCGAAAGGCAAAAGAACUAGAAGGCCCAUGUACCU			23.1 nM	16.4 nM
UAAUAAUUAUGAGGAUAUAUACAACAUGAGGAUCACCCAUGUACCCAUGUAGUAGAAGGCAUAUUUUUAGUUAAUAAUAUAACU			82.2 nM	33 nM
GAGGACUGAAUAAAUAACUCAAAUACAUGAGGAUCACCCAUGUAGGAUAUCGUCAGGAAUACUGACGAGAAGGACAUACAGUCC	13.4 nM	19.2 nM		
CCGAGAUGUGCAGGAUAUCAGGAUACGGUCCGCUGAGAAGGGCACAUGAGGAUCACCCAUGUGUGCGCAUAGGUGAAAGGCUUU	285 nM	154 nM		
GCUGCGCGAGGAUAUGCGGUUCGCGCUGUGGCCCGUGGCGGACAUGAGGAUCACCCAUGUAGAAGGCGUGCGGG	13 nM	15.1 nM		
GCGAUUUUGUAAGGAUAUACUCGAGUUUUAAGAGUAGAAGGUACUUACAUGAGGAUCACCCAUGUCUAACGAAAUACUAGUCGC			10.5 nM	8.44 nM
UAACAGACGCCUUACAUGAGGAUCACCCAUGUGGCCUUAACCAGAAGGCCCGGAAGAUGACUCAGGGAGGAUAUGGUUUAACAG			349 nM	57.3 nM
AGAUUCAUGGCCCGUUUGGGCCCACAUGAGGAUCACCCAUGUGAGGAUAUGACGUACCUGACUCGUCAGAAGGCGCAUGCGAAA	7.45 nM	16.7 nM		
GUUGGGUGUCAUGUCGCACAUGAGGAUCACCCAUGUAAGAGGUAGGAUAUCCACGAGUAACAAGAGGAGAAGGGCCGUCAGCGU	25.8 nM	32.2 nM		
AGUGUCAUCGAGAAGGCCUCAUGAACAUGAGGAUCACCCAUGUAAUAUGGGAGGAUAUCGAUGAUACAGCUACGUUUCGUAGCA			51.4 nM	33.9 nM
GUCAGCUCGUGAGGAUAUACAUGUGCUGGAAACAGCACUAUUAAGUUCACAUGAGGAUCACCCAUGUAGAAGGCACGAGCUGAU	15.7 nM	20.3 nM		
GCUCUAUGCUAGAAGGCGUGAAACAUGAGGAUCACCCAUGUCAGAGAUAUGAGGAUAUGGCAUAGAGCAAAAGACGGAAACGUC			18.7 nM	5.25 nM
CAGACACAUGAGGAUCACCCAUGUGAGGAUAUGCGUACGUUGUCCGUAGGCGACGUGCGCAGAAGGCACAAAGG	73.4 nM	104 nM		
UGGCGUAUCGAAGGAUAUCUGGGCUUACUCGGAGGAUCGACAUGAGGAUCACCCAUGUAUGACCAAGAGAAGGUCGAGGACGUA	141 nM	253 nM		
GGCUGCAAUUAUGAGGAUAUGUUCGGAUGAACAUGAGGAUCACCCAUGUGGCGAUAGCUAUCUGUGCAGAAGGUGUAGUGGUAGC			213 nM	61.8 nM
GAAUGGGUAGAGGAUAUCGCCAUUUCAUCGAGGUGAGAAGGUUACACAUGAGGAUCACCCAUGUCGCCAUUAGC	66.5 nM	56.7 nM		
GCAUAUCAGGGAGGAUAUGACAUGAGGAUCACCCAUGUAAUUAUGGCUCUGUCAGAAGGCCCAUCGUCAGUAUAGUGACGAGAC	375 nM	137 nM		
AAAGGACGAGGAUAUACAUGAGGAUCACCCAUGUAAAAAACAUAAUAAAAGAACUUAUGUAGAAGGCGUCCAAA	58.6 nM	336 nM		
GACUUGCUGUCAGGAUAUAACCGUCCUACACGGUUAGAAGGGACAUGAGGAUCACCCAUGUGCCAGAGCGCACGAAUUUUUUAC	10.8 nM	50.9 nM		
CGUACACAUGAGGAUCACCCAUGUCAGAGGCGGUCAGGAUAUGGGCGGCAUCCGCUAUAGCCAGAAGGGACUGAUG			173 nM	73.6 nM
CGUCAUCAAGUGAGGAUAUCGUCAAAUCAAUCAGGCGAGAAGGCACAUGAGGAUCACCCAUGUCGACUCAUCAC	15.4 nM	22.2 nM		
AAAAUGGUACAGAAGGCGGAGCCCAACAUGAGGAUCACCCAUGUAUGGGUGUCGUCAGUAGUUACCGAGGAUAUGUAUCGGUAU	6.42 nM	7.1 nM		
CUCAUGUGAGGAUAUGUACAGAAAAAAAUGGGUGAAACUGUACAGAAGGCACAUGAGGAUCACCCAUGUGCCUU	24.3 nM	12.2 nM		

Sequence	apparent Kd [1]	apparent Kd [2]	apparent Kd [3]	apparent Kd [4]
GUCAUUGACAAGAAGGCAAACAUGAGGAUCACCCAUGUUCUGCAUGUAUAUUGAGGAUAUUGCCAAUGCAUGAGGAUCACCCAG	11.7 nM	20.2 nM		
AUAAUUAAGCGAGGAUAUAUAUAGAAUAAUUAUAUAGAAGGCGCAAAACAUGAGGAUCACCCAUGUCACCCAUGUUGUGUGUAA			121 nM	47.3 nM
GGGUACAUCGGAGGAUAUCAUGUAAAUACAUGAGGAUCACCCAUGUCCAUGGAGACAUCGGAGAUUGAGAAGGCCGAUGUACCG			171 nM	203 nM
UCACGGGAUUGAGGAUAUAUUUAAAUUUUUACAAUAGAAGGCAAAUUUUUAGUUUUUUCACUUUACAUGAGGAUCACCCAUGUU	28.8 nM	24.5 nM		
AUCAGCUCGUCAGGAUAUAUGUCACUGCUUCGGCAGUGUGGUAAGAUCACAUGAGGAUCACCCAUGUAGAAGGGACGAGCUGAU	29.7 nM	78 nM		
CGAAGAAAGUAGAAGGCAGUCUUAAAAUAGGACUGAGGAUAUACAUGAGGAUCACCCAUGUACUCCUUUAAUAUCUUUGAAAUA	5.5 nM	5.25 nM		
GAAUGUCGGGUAGGAUAUGACGUGCCACGGAGGUCAGAAGGGCCACGACAUGAGGAUCACCCAUGUACUAUGUUCCUUUUUCGA	13.6 nM	31.8 nM		
AAUAACAGAGGAUAUACUGUUUUAUGUAUUUAUUAUUUUAAACAUGAGGAUCACCCAUGUAGAAGGCUGAGUAA	24.6 nM	23.4 nM		
AUACCUUAUGAGAAGGCGAUCAUGAAACAUGAUCGAGGAUAUCAUGUAAACAUGAGGAUCACCCAUGUAUGGGUAUUAUGGUAC			28.4 nM	9.72 nM
GUAGAGUAAGGAUAUGUUGAAUAGGAUAGAAUGGUUAGAAAGCAGAAGGUACAUGAGGAUCACCCAUGUAAUGU	22.6 nM	21 nM		
AUGUUGUCAGGAUAUCGUUAAUUUAGUUGUUUGUAUUAGUUCGAGAAGGGACAUGAGGAUCACCCAUGUUUGUA	32 nM	44 nM		
AUCAGCUCGUCAGGAUAUACGUCACUGCGUCAGCAGUGUGGUAAGAUCACAUGAGGAUCACCCAUGUAGAAGGGUCGAGCUGAU	17.7 nM	349 nM		
AUAUCUAUAUCAGGAUAUGGACAGGCCUGUCCGUAUUGAGACAGUAACAUGAGGAUCACCCAUGUCCAGAAGGGAUCUAUAUAU	53.7 nM	45.7 nM		
GCGUACAUAUCAGGAUAUCAUAUUAUUGUUUUACUCAGUGUAUACAUGAGGAUCACCCAUGUUCUUGAGAAGGGAUUACUACGC	15.2 nM	14.7 nM		
CAUUAAUUGAUUAUUGAAUAUUUACAGGAUAUGUUACAUGAGGAUCACCCAUGUAAAUAUGGGUUACAGAAGGGUAUUUAUAGA	36.2 nM	32.5 nM		
AGGGUGGGCUCAGGAUAUCAGGGAGAGAUGUGGACAUGAGGAUCACCCAUGUACCAGUGUUGUCAUGAGAAGGGAGAUACUGUA			52.7 nM	28 nM
UAUAUAUAGUAAGGAUAUAUAUUUUUUUUAUAAAUAGAAGGUACAGACAUGAGGAUCACCCAUGUUAUAAUAUGGACAUGUGGA	101 nM	101 nM		
UUAUUUAUACAAGGAUAUCUAUUGUUAAUACGACUUACAUGAGGAUCACCCAUGUUUUUAUGUUUAGAGAAGGUGUAUUUUCAG			41.4 nM	31.8 nM
CGCCUGUAAGGAUAUUAGUAGUAGUCAGAAAAGACUAUUACUGAGAAGGUACAUGAGGAUCACCCAUGUUGGCG	15.3 nM	20.4 nM		
GGUACUCAAAGAGUACGGAGUCGAACAUGAGGAUCACCCAUGUAGGAUAUGCAAAGCUAGAAGUAGCAGAAGGACAUGUGCAGC	15 nM	17.1 nM		
GGCGAACGGGCUAACAUGAGGAUCACCCAUGUGGACUCAUGGUAGGAUAUGCUGUACAAAGUACAGCAGAAGGGCCGGUGAGCC			142 nM	445 nM
CUCCAGCAAGGAUAUACAUGAGGAUCACCCAUGUAAAGACAAGAGUUGGGAGACGCAUGUAGAAGGUGCACAUC	38.2 nM	69 nM		
ACAUGAUACAAGAAGGAUGUAUUUGAUUUGAUCAUAGGAUAUUGUUAUAUUGUUUACUCUAAUAACAUGAGGAUCACCCAUGUA			7.04 nM	6.95 nM
